# From ChEMBL document CHEMBL1157729, “Structure-activity relationship and mechanism of action studies of manzamine analogues for the control of neuroinflammation and cerebral infections” (J Med Chem, 2010)
# Key:
# Type in all cases: functional
# [1] = test system: Mycobacterium tuberculosis; experiment: Antimycobacterial activity against Mycobacterium tuberculosis
# [2] = Antineuroinflammatory activity in LPS-stimulated rat neonatal microglia assessed as drug level causing 50% PMA-induced LDH release preincubated 15 mins prior to PMA challenge measured after 70 mins
# In short: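 Neonatal rat microglia (2 × 10^5/well) primed with E. coli LPS 0.3 ng/mL for 17 h at 35.9 °C, washed with HBSS, given compound (0.01–10 μM) or DMSO 15 min, then PMA 1 μM; LDH read spectrophotometrically after 70 min; LDH50 relative to Triton X-100 (0.1%) release; duplicates.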
# [3] = test system: Plasmodium berghei; experiment: Antiplasmodial activity against Plasmodium berghei NK65 infected in Swiss Webster mice (Mus musculus) assessed as inhibition of parasitaemia at 1.1 mg/kg, perorally administered 1 day after infection for 3 days measured after 5 days post infection; conditions: route oral
# In short: (§1)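 Male Swiss Webster mice (18-20 g, ≥5/group) inoculated i.p. with 2×10^7 P. berghei NK-65 parasitized RBC; oral dosing (100 μl, SSV or dilute HCl vehicle) once daily for 3 days from day 1; Giemsa-stained tail blood smears days 5–28; inhibition is % decrease versus untreated controls on day 5.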
# [4] = test system: Plasmodium berghei; experiment: Antiplasmodial activity against Plasmodium berghei NK65 infected in Swiss Webster mice (Mus musculus) assessed as average parasitaemia at 1.1 mg/kg, perorally administered 1 day after infection for 3 days measured after 7 days post infection; conditions: route oral
# [5] = test system: Plasmodium berghei; experiment: Antiplasmodial activity against Plasmodium berghei NK65 infected in Swiss Webster mice (Mus musculus) assessed as average parasitaemia at 3.3 mg/kg, perorally administered 1 day after infection for 3 days measured after 7 days post infection; conditions: route oral; in short: as §1
# [6] = test system: Plasmodium berghei; experiment: Antiplasmodial activity against Plasmodium berghei NK65 infected in Swiss Webster mice (Mus musculus) assessed as average parasitaemia at 10 mg/kg, perorally administered 1 day after infection for 3 days measured after 7 days post infection; conditions: route oral
# [7] = test system: Plasmodium berghei; experiment: Antiplasmodial activity against Plasmodium berghei NK65 infected in Swiss Webster mice (Mus musculus) assessed as inhibition of parasitaemia at 5 mg/kg, perorally administered 1 day after infection for 3 days measured after 5 days post infection; conditions: route oral
# [8] = test system: Plasmodium berghei; experiment: Antiplasmodial activity against Plasmodium berghei NK65 infected in Swiss Webster mice (Mus musculus) assessed as average parasitaemia at 10 mg/kg, perorally administered 1 day after infection for 3 days measured after 10 days post infection; conditions: route oral
# [9] = test system: Plasmodium berghei; experiment: Antiplasmodial activity against Plasmodium berghei NK65 infected in Swiss Webster mice (Mus musculus) assessed as parasitaemia cure at 1.1 mg/kg, perorally administered 1 day after infection for 3 days measured after 28 days post infection; conditions: route oral
# In short: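 Male Swiss Webster mice (18-20 g), at least 5 per group, inoculated i.p. with 2×10^7 P. berghei NK-65-parasitized red cells from a donor mouse. Oral dosing (100 μl, in SSV or 0.01 M HCl dilutions) from day one post-infection on a 3-day schedule (modified Peters test). Giemsa-stained tail-blood smears read from day 5 to day 28. Cure means no parasitemia through day 28.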
# [10] = test system: Plasmodium berghei; experiment: Antiplasmodial activity against Plasmodium berghei NK65 infected in Swiss Webster mice (Mus musculus) assessed as inhibition of parasitaemia at 50 mg/kg, perorally administered 1 day after infection measured after 5 days post infection; conditions: route oral
# In short: (§2)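 Male Swiss Webster mice (18-20 g, ≥5/group) inoculated i.p. with 2×10^7 P. berghei NK-65 parasitized RBC, given a single oral dose (100 μl, SSV or dilute HCl vehicle); parasitemia by Giemsa-stained tail blood smears days 5–28; activity as % decrease versus untreated controls on day 5.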
# [11] = test system: Plasmodium berghei; experiment: Antiplasmodial activity against Plasmodium berghei NK65 infected in Swiss Webster mice (Mus musculus) assessed as average parasitaemia at 5 mg/kg, perorally administered 1 day after infection for 3 days measured after 14 days post infection; conditions: route oral
# [12] = test system: Plasmodium berghei; experiment: Antiplasmodial activity against Plasmodium berghei NK65 infected in Swiss Webster mice (Mus musculus) assessed as average parasitaemia at 3.3 mg/kg, perorally administered 1 day after infection for 3 days measured after 28 days post infection; conditions: route oral; in short: as §1
# [13] = test system: Plasmodium berghei; experiment: Antiplasmodial activity against Plasmodium berghei NK65 infected in Swiss Webster mice (Mus musculus) at 1.1 mg/kg, po
# In short: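 Male Swiss Webster mice (18-20 g), at least 5 per group, inoculated i.p. with 2×10^7 P. berghei NK-65 parasitized red cells from a donor mouse. Oral dosing (100 μl, in SSV or dilute HCl) from day one after infection, three-day modified Peters suppressive schedule. Giemsa-stained tail blood smears from day 5 through day 28. Inhibition is % parasitemia drop on day 5 versus untreated controls. Cure means no parasitemia through day 28.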
# [14] = test system: Plasmodium berghei; experiment: Antiplasmodial activity against Plasmodium berghei NK65 infected in Swiss Webster mice (Mus musculus) at 10 mg/kg, po
# [15] = test system: Plasmodium berghei; experiment: Antiplasmodial activity against Plasmodium berghei NK65 infected in Swiss Webster mice (Mus musculus) assessed as average parasitaemia at 200 mg/kg, perorally administered 1 day after infection measured after 10 days post infection; conditions: Plasmodium berghei, NK65, route oral; in short: as §2
# [16] = test system: Plasmodium berghei; experiment: Antiplasmodial activity against Plasmodium berghei NK65 infected in Swiss Webster mice (Mus musculus) assessed as average parasitaemia at 50 mg/kg, perorally administered 1 day after infection measured after 14 days post infection; conditions: route oral; in short: as §2
# [17] = test system: Plasmodium berghei; experiment: Antiplasmodial activity against Plasmodium berghei NK65 infected in Swiss Webster mice (Mus musculus) assessed as average parasitaemia at 100 mg/kg, perorally administered 1 day after infection measured after 14 days post infection; conditions: route oral; in short: as §2
# [18] = test system: Plasmodium berghei; experiment: Antiplasmodial activity against Plasmodium berghei NK65 infected in Swiss Webster mice (Mus musculus) assessed as average parasitaemia at 50 mg/kg, perorally administered 1 day after infection measured after 21 days post infection; conditions: route oral; in short: as §2
# [19] = test system: Plasmodium berghei; experiment: Antiplasmodial activity against Plasmodium berghei NK65 infected in Swiss Webster mice (Mus musculus) assessed as average parasitaemia at 50 mg/kg, perorally administered 1 day after infection measured after 28 days post infection; conditions: route oral; in short: as §2
# [20] = test system: Plasmodium berghei; experiment: Antiplasmodial activity against Plasmodium berghei NK65 infected in Swiss Webster mice (Mus musculus) assessed as parasitaemia cure at 50 mg/kg, perorally administered 1 day after infection measured after 28 days post infection; conditions: route oral
# In short: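 P. berghei NK-65 infection in male Swiss Webster mice (18-20 g; 2×10^7 parasitized erythrocytes i.p.; ≥5 per group). A single oral dose of 100 μl, diluted in SSV or 0.01 M HCl, then observation for toxicity signs and body weight. Parasitemia read from Giemsa-stained tail smears from day 5 through day 28. Mice free of parasitemia through day 28 counted as cured.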
# [21] = test system: Plasmodium berghei; experiment: Antiplasmodial activity against Plasmodium berghei infected in mice (Mus musculus) at 5 mg/kg, perorally administered 1 day post infection for 3 days; conditions: route oral
# [22] = test system: Plasmodium berghei; experiment: Antiplasmodial activity against Plasmodium berghei infected in mice (Mus musculus) at 10 mg/kg, perorally administered 1 day post infection for 3 days; conditions: route oral
# [23] = test system: HeLa; experiment: Cell cycle arrest in human HeLa cells assessed as increase in S phase accumulation at 10 uM after 24 hrs by FACS analysis
# [24] = test system: HeLa; experiment: Cell cycle arrest in human HeLa cells assessed as increase in G0/G1 phase accumulation at 3 uM after 24 hrs by FACS analysis
# [25] = test system: HeLa; experiment: Cell cycle arrest in human HeLa cells assessed as decrease in G2/M phase accumulation at 20 uM after 24 hrs by FACS analysis; set-up: scale not given: the % may be the effect or the level left
smiles,measurement,setting,value
O[C@]12C=C(c3nccc4c3[nH]c3ccccc34)[C@@H]3CCN(CCCC/C=C\CC1)C[C@@]31C[C@@H]3/C=C\CCCCN3[C@H]12 [MANZAMINE A],MIC,[1],1.56 µg/mL
same,Activity,[2],>10 µM
same,inhibition in vivo at 1.1 mg/kg,[3],75%
same,inhibition in vivo at 1.1 mg/kg,[4],5.5%
same,inhibition in vivo at 3.3 mg/kg,[5],2.8%
same,inhibition in vivo at 10 mg/kg,[6],0.2%
same,inhibition in vivo at 5 mg/kg,[7],88%
same,inhibition in vivo at 10 mg/kg,[8],0.4%
same,inhibition in vivo at 1.1 mg/kg,[9],0%
same,inhibition in vivo at 50 mg/kg,[10],100%
same,inhibition in vivo at 5 mg/kg,[11],13.5%
same,inhibition in vivo at 3.3 mg/kg,[12],53.9%
same,inhibition in vivo at 1.1 mg/kg,[13],26.5%
same,inhibition in vivo at 10 mg/kg,[14],> 30%
same,inhibition in vivo at 200 mg/kg,[15],0%
same,inhibition in vivo at 50 mg/kg,[16],1%
same,inhibition in vivo at 100 mg/kg,[17],0%
same,inhibition in vivo at 50 mg/kg,[18],5.2%
same,inhibition in vivo at 50 mg/kg,[19],6.25%
same,inhibition in vivo at 50 mg/kg,[20],60%
same,Activity,[21],24.3 days
same,Activity,[22],14.3 days
same,Activity,[23],59.1%
same,Activity,[24],56.2%
same,Activity,[25],11.8%
